# Calls of active or inactive are those of the source. The rule behind the calls is not given here.
# How the values were obtained:
# [1] = test system: A549; assay: Cytotoxicity against human A549 cells after 3 days by MTT assay; assay type: functional, cell-based; conditions: A549, 72 h
# Outline: (§1)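 MTT read-out: formazan dissolved in DMSO, absorbance at 570 nm, compound-free wells as blanks. Survival expressed as percentage of untreated control wells.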
# [2] = test system: MDA-MB-435; assay: Cytotoxicity against human MDA-MB-435 cells after 3 days by MTT assay; assay type: functional, cell-based; conditions: MDA-MB-435, 72 h; outline: as §1
# [3] = test system: LoVo; assay: Cytotoxicity against human LoVo cells after 3 days by MTT assay; assay type: functional, cell-based; conditions: 72 h; outline: as §1
# [4] = target: T1, Topoisomerase I (Bos taurus) (UniProt Q2HPH0); assay: Inhibition of calf thymus DNA topoisomerase 1-mediated pBR322 DNA cleavage
# T1 sequence (whole entry): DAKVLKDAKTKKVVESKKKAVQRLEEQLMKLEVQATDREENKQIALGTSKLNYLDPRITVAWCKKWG
# Outline: (§2)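 Calf thymus Topo I with supercoiled pBR322 DNA in Topo I buffer with 0.1% BSA, 20 uL reactions. Reactions stopped with loading buffer (EDTA, glycerol, xylene cyanol FF, bromophenol blue). Products resolved on 0.8% agarose in TAE, 40 min at 120 V. Gel stained with ethidium bromide at room temperature and imaged under UV.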
# [5] = target: T1, Topoisomerase I (Bos taurus); assay: Inhibition of calf thymus DNA topoisomerase 1-mediated pBR322 DNA cleavage at 1 uM; outline: as §2
SMILES,IC50 [1] [µM],IC50 [2] [nM],IC50 [3] [µM],Activity [4],Activity [5]
CC[C@]1(O)CC(=O)OCc2c1cc1n(c2=O)Cc2c-1nc1cccc(/N=C/c3ccccc3C)c1c2C,3.29,3.9,1.38,Active,
CC[C@]1(O)CC(=O)OCc2c1cc1n(c2=O)Cc2c-1nc1cccc(NC(C)=O)c1c2C,151,4320,190,,
CC[C@]1(O)CC(=O)OCc2c1cc1n(c2=O)Cc2c-1nc1cccc(N)c1c2C,3.55,110,10.3,Active,inactive
CC[C@]1(O)CC(=O)OCc2c1cc1n(c2=O)Cc2c-1nc1cccc(/N=C/c3ccc(Br)cc3)c1c2C,1.87,18,5.8,,
CC[C@]1(O)CC(=O)OCc2c1cc1n(c2=O)Cc2c-1nc1cccc(/N=C/c3ccc(Cl)cc3)c1c2C,2.55,11,1.61,,
CC[C@]1(O)CC(=O)OCc2c1cc1n(c2=O)Cc2c-1nc1cccc(/N=C/c3ccc(C)cc3)c1c2C,2.84,9.1,0.91,Active,
CC[C@]1(O)CC(=O)OCc2c1cc1n(c2=O)Cc2c-1nc1cccc(/N=C/c3cc(C)cc(C)c3)c1c2C,5.58,1180,5.96,,
CC[C@]1(O)CC(=O)OCc2c1cc1n(c2=O)Cc2c-1nc1cccc(/N=C/c3cccc(C)c3)c1c2C,2.92,16,2.6,,
CC[C@]1(O)CC(=O)OCc2c1cc1n(c2=O)Cc2c-1nc1cccc(/N=C/c3ccc(C)cc3C)c1c2C,2.39,720,8.62,,
CC[C@]1(O)CC(=O)OCc2c1cc1n(c2=O)Cc2c-1nc1cccc(/N=C/c3ccc(N(C)C)cc3)c1c2C,3.01,9.8,3.39,,
CC[C@]1(O)CC(=O)OCc2c1cc1n(c2=O)Cc2c-1nc1cccc(/N=C/c3ccc(Cl)cc3Cl)c1c2C,3.6,360,4.19,,
CC[C@]1(O)CC(=O)OCc2c1cc1n(c2=O)Cc2c-1nc1cccc(/N=C/c3cccc([N+](=O)[O-])c3)c1c2C,5.44,14,1.07,,
CC[C@@]1(O)C(=O)OCc2c1cc1n(c2=O)Cc2cc3c(CN(C)C)c(O)ccc3nc2-1 [TOPOTECAN],1.09,79,1.21,,
CC[C@]1(O)CC(=O)OCc2c1cc1n(c2=O)Cc2c-1nc1cccc(/N=C/c3ccc(C(C)(C)C)cc3)c1c2C,4.56,270,4.26,,
CC[C@]1(O)CC(=O)OCc2c1cc1n(c2=O)Cc2c-1nc1cccc(/N=C/c3ccccc3OC)c1c2C,2.28,2.2,1.93,Active,

# — ChEMBL document CHEMBL1165875, “Synthesis and evaluation of 9-benzylideneamino derivatives of homocamptothecin as potent inhibitors of DNA topoisomerase I” (Eur J Med Chem, 2010)
